Source: ChEMBL document CHEMBL2380298, “Synthesis and antimicrobial activity of novel amphiphilic aromatic amino alcohols” (2013)

What was measured:
Format in all cases: functional
[1] = tested on: Pseudomonas aeruginosa; test: Antimicrobial activity against Pseudomonas aeruginosa ATCC 27853 by broth dilution method
[2] = tested on: Candida parapsilosis; test: Antimicrobial activity against Candida parapsilosis ATCC 90030 by broth dilution method; conditions: Lodderomyces parapsilosis
[3] = tested on: Staphylococcus aureus; test: Antimicrobial activity against Staphylococcus aureus ATCC 29213 by broth dilution method; conditions: for MIC: Staphylococcus aureus, ATCC 29213
[4] = tested on: Escherichia coli; test: Antimicrobial activity against Escherichia coli ATCC 11229 by broth dilution method; conditions: for MIC: Escherichia coli, ATCC 11229
[5] = tested on: Candida tropicalis; test: Antimicrobial activity against Candida tropicalis ATCC 750 by broth dilution method
[6] = tested on: Nakaseomyces glabratus; test: Antimicrobial activity against Candida glabrata ATCC 18804 by broth dilution method
[7] = tested on: Staphylococcus epidermidis; test: Antimicrobial activity against Staphylococcus epidermidis ATCC 12228 by broth dilution method; conditions: for MIC: Staphylococcus epidermidis, ATCC 12228
[8] = tested on: Staphylococcus aureus; test: Bactericidal activity against methicillin-resistant Staphylococcus aureus clinical isolate 236 after 24 hrs; conditions: isolate 236, 24 h
Method in brief: (§1)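 Bactericidal concentration: 0.1 ml from wells at the MIC dilution and the dilutions on either side was streaked onto tryptic soy agar and incubated 24 h. It was taken as the lowest drug concentration giving no growth (100% killing).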

[9] = tested on: Staphylococcus aureus; test: Bactericidal activity against methicillin-resistant Staphylococcus aureus clinical isolate 235 after 24 hrs; conditions: isolate 235, 24 h; method in brief: as §1
[10] = tested on: Staphylococcus aureus; test: Antimicrobial activity against methicillin-resistant Staphylococcus aureus clinical isolate 215 by broth dilution method
[11] = tested on: Staphylococcus aureus; test: Antimicrobial activity against methicillin-resistant Staphylococcus aureus clinical isolate 255 by broth dilution method
[12] = tested on: Staphylococcus aureus; test: Antimicrobial activity against methicillin-resistant Staphylococcus aureus clinical isolate 264 by broth dilution method
[13] = tested on: Staphylococcus aureus; test: Antimicrobial activity against methicillin-resistant Staphylococcus aureus clinical isolate 257 by broth dilution method
[14] = tested on: Staphylococcus aureus; test: Bactericidal activity against methicillin-resistant Staphylococcus aureus clinical isolate 218 after 24 hrs; conditions: isolate 218, 24 h; method in brief: as §1
[15] = tested on: Staphylococcus aureus; test: Antimicrobial activity against methicillin-resistant Staphylococcus aureus clinical isolate 232 by broth dilution method
[16] = tested on: Staphylococcus aureus; test: Antimicrobial activity against methicillin-resistant Staphylococcus aureus clinical isolate 225 by broth dilution method
[17] = tested on: Staphylococcus aureus; test: Antimicrobial activity against methicillin-resistant Staphylococcus aureus clinical isolate 176 by broth dilution method
[18] = tested on: Staphylococcus aureus; test: Antimicrobial activity against methicillin-resistant Staphylococcus aureus clinical isolate 205 by broth dilution method
[19] = tested on: Staphylococcus aureus; test: Bactericidal activity against methicillin-resistant Staphylococcus aureus clinical isolate 238 after 24 hrs; conditions: isolate 238, 24 h; method in brief: as §1
[20] = tested on: Staphylococcus aureus; test: Bactericidal activity against methicillin-resistant Staphylococcus aureus clinical isolate 237 after 24 hrs; conditions: isolate 237, 24 h; method in brief: as §1
[21] = tested on: Staphylococcus aureus; test: Antimicrobial activity against methicillin-resistant Staphylococcus aureus clinical isolate 212 by broth dilution method
[22] = tested on: Staphylococcus aureus; test: Antimicrobial activity against methicillin-resistant Staphylococcus aureus clinical isolate 237 by broth dilution method
[23] = tested on: Candida albicans; test: Antimicrobial activity against Candida albicans ATCC 22019 by broth dilution method
[24] = tested on: Staphylococcus aureus; test: Bactericidal activity against methicillin-resistant Staphylococcus aureus clinical isolate 255 after 24 hrs; conditions: isolate 255, 24 h; method in brief: as §1
[25] = tested on: Staphylococcus aureus; test: Bactericidal activity against methicillin-resistant Staphylococcus aureus clinical isolate 212 after 24 hrs; conditions: isolate 212, 24 h; method in brief: as §1
[26] = tested on: Staphylococcus aureus; test: Antimicrobial activity against methicillin-resistant Staphylococcus aureus clinical isolate 231 by broth dilution method
[27] = tested on: Staphylococcus aureus; test: Bactericidal activity against methicillin-resistant Staphylococcus aureus clinical isolate 231 after 24 hrs; conditions: isolate 231, 24 h; method in brief: as §1
[28] = tested on: Staphylococcus epidermidis; test: Bactericidal activity against Staphylococcus epidermidis ATCC 12228 after 24 hrs; conditions: ATCC 12228, 24 h
Method in brief: (§2)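 MBC: after MIC determination, 0.1 ml from the MIC well and from two dilutions either side streaked on tryptic soy agar, incubated 24 h; MBC taken as lowest concentration giving no growth (100% kill).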

[29] = tested on: Staphylococcus aureus; test: Bactericidal activity against methicillin-resistant Staphylococcus aureus clinical isolate 232 after 24 hrs; conditions: isolate 232, 24 h; method in brief: as §1
[30] = tested on: Staphylococcus aureus; test: Antimicrobial activity against methicillin-resistant Staphylococcus aureus clinical isolate 207 by broth dilution method
[31] = tested on: Staphylococcus aureus; test: Antimicrobial activity against methicillin-resistant Staphylococcus aureus clinical isolate 227 by broth dilution method
[32] = tested on: Staphylococcus aureus; test: Antimicrobial activity against methicillin-resistant Staphylococcus aureus clinical isolate 178 by broth dilution method
[33] = tested on: Staphylococcus aureus; test: Bactericidal activity against methicillin-resistant Staphylococcus aureus clinical isolate 257 after 24 hrs; conditions: isolate 257, 24 h; method in brief: as §1
[34] = tested on: Staphylococcus aureus; test: Antimicrobial activity against methicillin-resistant Staphylococcus aureus clinical isolate 260 by broth dilution method
[35] = tested on: Escherichia coli; test: Bactericidal activity against Escherichia coli ATCC 11229 after 24 hrs; conditions: ATCC 11229, 24 h; method in brief: as §2
[36] = tested on: Staphylococcus aureus; test: Bactericidal activity against methicillin-resistant Staphylococcus aureus clinical isolate 225 after 24 hrs; conditions: isolate 225, 24 h; method in brief: as §1
[37] = tested on: Staphylococcus aureus; test: Antimicrobial activity against methicillin-resistant Staphylococcus aureus clinical isolate by broth dilution method
[38] = tested on: Staphylococcus aureus; test: Bactericidal activity against methicillin-resistant Staphylococcus aureus clinical isolate 264 after 24 hrs; conditions: isolate 264, 24 h; method in brief: as §1
[39] = tested on: Staphylococcus aureus; test: Antimicrobial activity against methicillin-resistant Staphylococcus aureus clinical isolate 236 by broth dilution method
[40] = tested on: Staphylococcus aureus; test: Antimicrobial activity against methicillin-resistant Staphylococcus aureus clinical isolate 259 by broth dilution method
[41] = tested on: Staphylococcus aureus; test: Antimicrobial activity against methicillin-resistant Staphylococcus aureus clinical isolate 195 by broth dilution method
[42] = tested on: Staphylococcus aureus; test: Bactericidal activity against methicillin-resistant Staphylococcus aureus clinical isolate 260 after 24 hrs; conditions: isolate 260, 24 h; method in brief: as §1
[43] = tested on: Staphylococcus aureus; test: Bactericidal activity against methicillin-resistant Staphylococcus aureus clinical isolate 259 after 24 hrs; conditions: isolate 259, 24 h; method in brief: as §1
[44] = tested on: Staphylococcus aureus; test: Bactericidal activity against Staphylococcus aureus ATCC 29213 after 24 hrs; conditions: ATCC 29213, 24 h; method in brief: as §1
[45] = tested on: Staphylococcus aureus; test: Antimicrobial activity against methicillin-resistant Staphylococcus aureus clinical isolate 218 by broth dilution method
[46] = tested on: Staphylococcus aureus; test: Antimicrobial activity against methicillin-resistant Staphylococcus aureus clinical isolate 238 by broth dilution method
[47] = tested on: Staphylococcus aureus; test: Antimicrobial activity against methicillin-resistant Staphylococcus aureus clinical isolate 235 by broth dilution method

CCCCOc1ccc(CNC(CO)(CO)CO)cc1.Cl
MIC [1]: 512 µg/mL | MIC [2]: > 512 µg/mL | -logMIC [3]: 2.49 | MIC [3]: 1020 µg/mL | -logMIC [4]: 2.49 | MIC [4]: 1020 µg/mL | MIC [5]: > 512 µg/mL | MIC [6]: 512 µg/mL | -logMIC [7]: 2.79 | MIC [7]: 512 µg/mL

CCCCCCOc1ccc(CNC(CO)(CO)CO)cc1.Cl
MIC [1]: 512 µg/mL | MIC [2]: > 512 µg/mL | -logMIC [3]: 3.45 | MIC [3]: 128 µg/mL | -logMIC [4]: 3.13 | MIC [4]: 256 µg/mL | MIC [5]: > 512 µg/mL | MIC [6]: 256 µg/mL | -logMIC [7]: 3.43 | MIC [7]: 128 µg/mL

CCCCCCCCOc1ccc(CNC(CO)(CO)CO)cc1.Cl
MBC [8]: 32 µg/mL | MBC [9]: 32 µg/mL | MIC [10]: 16 µg/mL | MIC [1]: > 256 µg/mL | MIC [11]: 8 µg/mL | MIC [12]: 8 µg/mL | MIC [13]: 8 µg/mL | MBC [14]: 128 µg/mL | MIC [15]: 16 µg/mL | MIC [2]: 32 µg/mL | MIC [16]: 128 µg/mL | MIC [17]: 32 µg/mL | MIC [18]: 16 µg/mL | MBC [19]: 16 µg/mL | -logMIC [3]: 3.67 | MIC [3]: 8 µg/mL | -logMIC [4]: 4.06 | MIC [4]: 32 µg/mL | MBC [20]: 16 µg/mL | MIC [21]: 32 µg/mL | MIC [22]: 16 µg/mL | MIC [23]: 4 µg/mL | MBC [24]: 8 µg/mL | MBC [25]: 128 µg/mL | MIC [5]: 32 µg/mL | MIC [26]: 16 µg/mL | MBC [27]: 16 µg/mL | MBC [28]: 128 µg/mL | MBC [29]: 16 µg/mL | MIC [30]: 64 µg/mL | MIC [31]: 32 µg/mL | MIC [32]: 128 µg/mL | MBC [33]: 8 µg/mL | MIC [34]: 16 µg/mL | MBC [35]: 32 µg/mL | MBC [36]: 512 µg/mL | -logMIC [37]: 4.287 | MIC50 ([37]; Staphylococcus aureus): 16 µg/mL | MIC90 ([37]; Staphylococcus aureus): 64 µg/mL | MBC [38]: 64 µg/mL | MIC [6]: 8 µg/mL | MIC [39]: 16 µg/mL | MIC [40]: 8 µg/mL | -logMIC [7]: 4.37 | MIC [7]: 16 µg/mL | MIC [41]: 32 µg/mL | MBC [42]: 32 µg/mL | MBC [43]: 8 µg/mL | MBC [44]: 32 µg/mL | MIC [45]: 16 µg/mL | MIC [46]: 16 µg/mL | MIC [47]: 16 µg/mL
